This note sets out measurements from ChEMBL document CHEMBL4732057, “Design, synthesis and biological evaluation of second-generation benzoylpiperidine derivatives as reversible monoacylglycerol lipase (MAGL) inhibitors” (Eur J Med Chem, 2021).

One assay addresses T1, Monoglyceride lipase (Homo sapiens, UniProt Q99685).
T1 sequence (Q99685 whole entry): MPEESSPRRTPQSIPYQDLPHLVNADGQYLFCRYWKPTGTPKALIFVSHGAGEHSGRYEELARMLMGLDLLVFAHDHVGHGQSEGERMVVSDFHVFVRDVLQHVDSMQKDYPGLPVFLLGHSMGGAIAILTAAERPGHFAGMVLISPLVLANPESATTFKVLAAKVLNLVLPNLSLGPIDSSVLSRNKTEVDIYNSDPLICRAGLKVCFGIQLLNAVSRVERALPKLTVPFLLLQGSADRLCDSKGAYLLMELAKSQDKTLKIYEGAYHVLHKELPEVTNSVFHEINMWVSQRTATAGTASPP
The experiment in a line: Inhibition of human recombinant MAGL using 4-nitrophenylacetate as substrate incubated for 30 mins by microplate reader assay. The method, boiled down: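 Human recombinant MAGL, 11 ng/well, in 10 mM Tris pH 7.2 with 1 mM EDTA and 0.1 mg/mL BSA, at room temperature. 4-NPA 133.3 µM stock added; enzyme added last. Absorbance at 405 nm after 30 min, minus a no-enzyme blank for each concentration. Sigmoidal fit; duplicates of three independent experiments.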

A further assay has as its system HCT-116. The experiment in a line: Antiproliferative activity against human HCT116 cells as reduction in cell growth measured after 96 hrs by Celltiter-glo luminescent assay. In kind it is functional, cell-based. The note with it: HCT-116, 96 h. In outline:
(§1)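 Cell lines kept at 37 °C, 5% CO2; 5 × 10^2 cells per well, compound added the day after seeding at 200 to 0.02 µM. Viability read after 96 h by CellTiter-Glo luminescence. IC50 from logistic dose-response curves, in triplicate; error bars are SD.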
A general note: In ATP-based viability assays light output follows the ATP content of the culture.

The subject of a further assay is MDA-MB-231. The experiment in a line: Antiproliferative activity against human MDA-MB-231 cells as reduction in cell growth measured after 96 hrs by Celltiter-glo luminescent assay. In kind it is functional, cell-based. The note with it: MDA-MB-231, 96 h. The method, boiled down: as §1
The subject of the next assay is Caov-3 cell line. The experiment in a line: Antiproliferative activity against human CAOV3 cells as reduction in cell growth measured after 96 hrs by Celltiter-glo luminescent assay. In kind it is functional, cell-based. The note with it: Caov-3, 96 h. The method, boiled down:
as §1

Another assay has as its system OVCAR-3. The experiment in a line: Antiproliferative activity against human OVCAR3 cells as reduction in cell growth measured after 96 hrs by Celltiter-glo luminescent assay. Format: functional, cell-based. The note with it: OVCAR-3, 96 h. The method, boiled down: as §1
Another assay concerns SK-OV-3. The experiment in a line: Antiproliferative activity against human SKOV3 cells as reduction in cell growth measured after 96 hrs by Celltiter-glo luminescent assay. Format: functional, cell-based. The note with it: SK-OV-3, 96 h. In outline: as §1
Assay [1] can be described thus: Cytotoxicity against cancer-derived human organoids in HGSOC patient assessed as reduction in cell viability up to 100 uM measured after 96 hrs by Celltiter-glo luminescent assay. In kind it is functional, Neoplasm. The note with it: dose microM <=100. In outline: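 Organoids from three HGSOC patients. Tissue digested with 2 mg/mL collagenase for 30 min, embedded in BME matrix and cultured. Treated at 100 µM, with carboplatin as positive control. Viability read by CellTiter-Glo luminescence.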

A short description of assay [2]: Antiproliferative activity against human PDAC-3 cells assessed as inhibition of cell growth incubated for 72 hrs by SRB assay. Format: functional, cell-based. The note with it: PDAC-3, 72 h. In outline:
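Primary patient-derived PDAC-3 cells, cultured under 20 passages in RPMI-1640 with 10% NBCS. Compounds dissolved in DMSO and tested at 8 concentrations, 156.25 to 20 000 nM. Growth read by sulforhodamine-B assay.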
For orientation: In SRB staining, fixed cells bind dye roughly in proportion to their protein.

Structures are written as SMILES.

For the compound `O=C(c1ccc(Oc2ccccc2)cc1)C1CCN(C(=O)c2cccc(O)c2)CC1`, the IC50 at Monoglyceride lipase stood at 278 nM.
Take `COc1nn(-c2ccc(NC(=O)OCc3ccccc3)c(C)c2)c(=O)o1`: the IC50 at Monoglyceride lipase is 130 nM; in the assay with HCT-116, 38000 nM; in the assay on MDA-MB-231, 83000 nM; with Caov-3 cell line, 95000 nM; in the assay with OVCAR-3 it was 53000 nM; in the assay on SK-OV-3, 33000 nM. Further, the “inhibition (INH)” value in assay [1] stood at 50%.
With `CC(C)c1ccc(C(=O)C2CCN(C(=O)c3cncc(O)c3)CC2)cc1`, the IC50 at Monoglyceride lipase was 2000 nM.
On to `Nc1ccn([C@@H]2O[C@H](CO)[C@@H](O)C2(F)F)c(=O)n1` [GEMCITABINE], for which, in assay [2], the half-maximal inhibitory concentration (IC50) was 5.54 nM.
`CC(C)c1ccc(C(=O)C2CCN(C(=O)c3cc(O)ccc3[N+](=O)[O-])CC2)cc1`: the IC50 at Monoglyceride lipase turned out to be 4500 nM.
On to `CC(C)c1ccc(C(=O)C2CCN(C(=O)c3cccc(O)n3)CC2)cc1`, for which the IC50 at Monoglyceride lipase was > 10000 nM.
Consider `CC(C)c1ccc(C(=O)C2CCN(C(=O)c3cc(O)ccc3C(F)(F)F)CC2)cc1`, for which, on Monoglyceride lipase, the IC50 was found to be 8200 nM.
The same measure, in the same setting: to `O=C(c1ccc([S+]([O-])c2ccccc2)cc1)C1CCN(C(=O)c2cccc(O)c2)CC1` (stereo not given) belongs 4300 nM; to `O=C(c1ccc(Cc2ccccc2)cc1)C1CCN(C(=O)c2cccc(O)c2)CC1`, 78 nM; to `O=C(c1ccc(-c2cn(-c3ccccc3)nn2)cc1)C1CCN(C(=O)c2cccc(O)c2)CC1`, 1000 nM.
Consider `CC(C)c1ccc(C(=O)C2CCN(C(=O)c3ccnc(O)c3)CC2)cc1`, for which, at Monoglyceride lipase, the IC50 is > 10000 nM.
Same read-out and setting: the same measure for `Cc1ccc(O)cc1C(=O)N1CCC(C(=O)c2ccc(C(C)C)cc2)CC1`: 2300 nM.
Still for that read-out and setting: to `O=C(c1ccc(-c2cn(CCCc3ccccc3)nn2)cc1)C1CCN(C(=O)c2cccc(O)c2)CC1` belongs 3300 nM.
In the case of `O=C(c1ccc(S(=O)(=O)c2ccccc2)cc1)C1CCN(C(=O)c2cccc(O)c2)CC1`, the IC50 on Monoglyceride lipase came to 3400 nM.
Same read-out and setting: to `CC(C)c1ccc(C(=O)C2CCN(C(=O)c3cc(O)ccn3)CC2)cc1` belongs > 10000 nM; to `O=C(c1ccc(C2CCCCC2)cc1)C1CCN(C(=O)c2cccc(O)c2)CC1`, 129 nM; to `CC(C)c1ccc(C(=O)C2CCN(C(=O)c3cc(O)ccc3N)CC2)cc1`, > 10000 nM.
Same read-out and setting: to `CC(C)c1ccc(C(=O)C2CCN(C(=O)c3cc(O)ccc3F)CC2)cc1` belongs 81 nM; to `O=C(c1ccc(Sc2ccccc2)cc1)C1CCN(C(=O)c2cccc(O)c2)CC1`, 74 nM; to `O=C(c1ccc(-c2cn(Cc3ccccc3)nn2)cc1)C1CCN(C(=O)c2cccc(O)c2)CC1`, 4400 nM.
Take `O=C(c1ccc(C2CC2)cc1)C1CCN(C(=O)c2cccc(O)c2)CC1`: the IC50 on Monoglyceride lipase came to 368 nM.
For the compound `CC(C)c1ccc(C(=O)C2CCN(C(=O)c3cc(O)c(F)cc3F)CC2)cc1`, on Monoglyceride lipase, the IC50 worked out at 31 nM.
Regarding `CC(C)c1ccc(C(=O)C2CCN(C(=O)c3cccc(O)c3)CC2)cc1`, the half-inhibitory concentration (IC50) on Monoglyceride lipase is 142 nM.
For `O=C(c1ccc(Nc2ccccc2)cc1)C1CCN(C(=O)c2cccc(O)c2)CC1`, the IC50 on Monoglyceride lipase was determined as 758 nM.

Usually IC50 stands for the point on the concentration scale where inhibition reaches its midpoint.
